Laboratory results reported in ChEMBL document CHEMBL2021854, “2-Aminopyrimidine based 4-aminoquinoline anti-plasmodial agents. Synthesis, biological activity, structure-activity relationship and mode of action studies” (Eur J Med Chem, 2012).

How the values were obtained:
Plasmodium falciparum [1] = experiment: Antiplasmodial activity chloroquine-sensitive Plasmodium falciparum 3D7 infected in human A+ erythrocytes assessed as inhibition of [3H]-hypoxanthine incorporation after 24 hrs by scintillation counting; format: functional, organism-based
Plasmodium falciparum [2] = experiment: Antiplasmodial activity chloroquine-resistant Plasmodium falciparum K1 infected in human A+ erythrocytes assessed as inhibition of [3H]-hypoxanthine incorporation after 24 hrs by scintillation counting; format: functional, organism-based
Plasmodium falciparum [3] = experiment: Resistant factor, ratio of IC50 for chloroquine-resistant Plasmodium falciparum K1 to IC50 for chloroquine-sensitive Plasmodium falciparum 3D7; format: functional
Outline: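 Resistance factor computed as IC50 against K1 divided by IC50 against 3D7, both from the [3H]hypoxanthine incorporation assay.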

MDCK = experiment: Cytotoxicity against MDCK cells assessed as cell viability by colorimetric formazan-based MTS assay; design: species or system Canis lupus familiaris; settings: dog, mdck
Outline: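 Cytotoxicity on MDCK cells; 50% cytotoxic concentration from cell viability measured by colorimetric formazan-based MTS assay.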

[4] = Cytotoxicity against MDCK cells assessed as minimum compound concentration required to causes microscopically detectable alteration of normal cell morphology; format: cell-based, Canis lupus familiaris; settings: dog
Outline: (§1)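 Confluent, non-proliferating cell cultures were exposed to the compounds. The endpoint was the minimum concentration producing a microscopically detectable alteration of normal cell morphology.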

[5] = Selectivity index, ratio of CC50 for MDCK cells to IC50 for chloroquine-resistant Plasmodium falciparum K1; format: functional
Outline: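 Selectivity index computed as MTS-based CC50 on MDCK cells divided by IC50 against P. falciparum K1.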

[6] = Cytotoxicity against african green monkey Vero cells assessed as minimum compound concentration required to causes microscopically detectable alteration of normal cell morphology; format: cell-based; settings: chlorocebus sabaeus; outline: as §1
Human respirovirus 3 = experiment: Antiviral activity against Parainfluenza-3 virus infected in african green monkey Vero cells assessed as inhibition of virus-induced cytopathogenicity after 4 days; format: functional, organism-based; settings: Human respirovirus 3, Vero, 96 h
Outline: (§2)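 Confluent HEL, Vero or HeLa monolayers were inoculated with 100 CCID50 of virus in the presence of varying concentrations of compound. Cytopathicity was scored when it reached completion in untreated, virus-infected control cultures.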

[7] = tested on: Mammalian orthoreovirus 1; experiment: Antiviral activity against Reovirus-1 infected in african green monkey Vero cells assessed as inhibition of virus-induced cytopathogenicity after 4 days; format: functional, organism-based; settings: Mammalian orthoreovirus 1, Vero, 96 h; outline: as §2
Sindbis virus = experiment: Antiviral activity against Sindbis virus infected in african green monkey Vero cells assessed as inhibition of virus-induced cytopathogenicity after 4 days; format: functional, organism-based; settings: 96 h; outline: as §2
Coxsackievirus B4 [8] = experiment: Antiviral activity against Coxsackie virus B4 infected in african green monkey Vero cells assessed as inhibition of virus-induced cytopathogenicity after 4 days; format: functional, organism-based; settings: Enterovirus B, 96 h; outline: as §2
Punta Toro virus = experiment: Antiviral activity against Punta Toro virus infected in african green monkey Vero cells assessed as inhibition of virus-induced cytopathogenicity after 4 days; format: functional, organism-based; settings: 96 h; outline: as §2
Human alphaherpesvirus 1 [9] = experiment: Antiviral activity against HSV1 KOS infected in HEL cells assessed as inhibition of virus-induced cytopathogenicity after 4 days; format: functional, organism-based; settings: Human alphaherpesvirus 1, KOS, 96 h
Outline: (§3)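 Confluent HEL or HeLa monolayers infected with 100 CCID50 of virus in the presence of varying compound concentrations.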

Human alphaherpesvirus 2 = experiment: Antiviral activity against HSV2 G infected in HEL cells assessed as inhibition of virus-induced cytopathogenicity after 4 days; format: functional, organism-based; settings: Human alphaherpesvirus 2, strain G, 96 h; outline: as §2
[10] = tested on: Vesicular stomatitis virus; experiment: Antiviral activity against Vesicular stomatitis virus infected in HEL cells assessed as inhibition of virus-induced cytopathogenicity after 4 days; format: functional, organism-based; settings: 96 h; outline: as §3
Human alphaherpesvirus 1 [11] = experiment: Antiviral activity against thymidine kinase-deficient acyclovir-resistant HSV1 KOS infected in HEL cells assessed as inhibition of virus-induced cytopathogenicity after 4 days; format: functional, organism-based; settings: Human alphaherpesvirus 1, KOS, 96 h; outline: as §3
[12] = Cytotoxicity against human HEL cells assessed as minimum compound concentration required to causes microscopically detectable alteration of normal cell morphology; format: cell-based; outline: as §1
[13] = Cytotoxicity against human HeLa cells assessed as minimum compound concentration required to causes microscopically detectable alteration of normal cell morphology; format: cell-based; outline: as §1
[14] = tested on: Vesicular stomatitis virus; experiment: Antiviral activity against Vesicular stomatitis virus infected in HeLa cells assessed as inhibition of virus-induced cytopathogenicity after 4 days; format: functional, organism-based; settings: 96 h; outline: as §3
Coxsackievirus B4 [15] = experiment: Antiviral activity against Coxsackie virus B4 infected in human HeLa cells assessed as inhibition of virus-induced cytopathogenicity after 4 days; format: functional, organism-based; settings: Enterovirus B, 96 h; outline: as §2
[16] = tested on: Respiratory syncytial virus; experiment: Antiviral activity against Respiratory syncytial virus infected in human HeLa cells assessed as inhibition of virus-induced cytopathogenicity after 4 days; format: functional, organism-based; settings: 96 h; outline: as §2
Influenza A virus [17] = experiment: Antiviral activity against Influenza A virus H1N1 infected in MDCK cells assessed as reduction visual scoring of virus-induced cytopathogenicity after 4 days; format: functional, organism-based; settings: 96 h
Outline: (§4)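 MDCK monolayers infected with 100 CCID50 of influenza A (H1N1 or H3N2) or influenza B, with varying compound concentrations. Cytopathicity read when untreated infected controls reached complete CPE.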

Influenza A virus [18] = experiment: Antiviral activity against Influenza A virus H3N2 infected in MDCK cells assessed as reduction visual scoring of virus-induced cytopathogenicity after 4 days; format: functional, organism-based; settings: 96 h; outline: as §4
Influenza B virus [19] = experiment: Antiviral activity against Influenza B virus infected in MDCK cells assessed as reduction visual scoring of virus-induced cytopathogenicity after 4 days; format: functional, organism-based; settings: 96 h; outline: as §4
Influenza A virus [20] = experiment: Antiviral activity against Influenza A virus H1N1 infected in MDCK cells assessed as inhibition of virus-induced cytopathogenicity after 4 days by colorimetric formazan-based MTS assay; format: functional, organism-based; settings: 96 h
Influenza A virus [21] = experiment: Antiviral activity against Influenza A virus H3N2 infected in MDCK cells assessed as inhibition of virus-induced cytopathogenicity after 4 days by colorimetric formazan-based MTS assay; format: functional, organism-based; settings: 96 h
Influenza B virus [22] = experiment: Antiviral activity against Influenza B virus infected in MDCK cells assessed as inhibition of virus-induced cytopathogenicity after 4 days by colorimetric formazan-based MTS assay; format: functional, organism-based; settings: 96 h
Human betaherpesvirus 5 [23] = experiment: Antiviral activity against Cytomegalovirus AD-169 infected in HEL cells assessed as inhibition of virus plaque formation after 4 days; format: functional, organism-based; settings: Human betaherpesvirus 5, AD169, HEL, 96 h
Human betaherpesvirus 5 [24] = experiment: Antiviral activity against Human cytomegalovirus Davis infected in HEL cells assessed as inhibition of virus plaque formation after 4 days; format: functional, organism-based; settings: Human betaherpesvirus 5, Davis, 96 h
HeLa = experiment: Cytotoxicity against human HeLa cells assessed as cell viability by colorimetric formazan-based MTS assay
Human alphaherpesvirus 3 [25] = experiment: Antiviral activity against […] expressing thymidine kinase infected in HEL cells assessed as reduction of virus plaque formation after 4 days; format: functional, cell-based; settings: Human alphaherpesvirus 3, strain Oka vaccine, 96 h
Human alphaherpesvirus 3 [26] = experiment: Antiviral activity against thymidine kinase-deficient […] infected in HEL cells assessed as reduction of virus plaque formation after 4 days; format: functional, organism-based; settings: Human alphaherpesvirus 3, 07-1, HEL, 96 h
[27] = Cytotoxicity against cat CRFK cells assessed as cell viability by colorimetric formazan-based MTS assay; design: species or system Felis catus; settings: crfk
[28] = tested on: Feline infectious peritonitis virus; experiment: Antiviral activity against FIPV infected in cat CRFK cells assessed as inhibition of virus-induced cytopathic effect after 4 days by colorimetric formazan-based MTS assay; format: functional, cell-based; settings: Alphacoronavirus 1, CRFK, 96 h
Felid alphaherpesvirus 1 = experiment: Antiviral activity against Feline herpesvirus infected in cat CRFK cells assessed as inhibition of virus-induced cytopathic effect after 4 days by colorimetric formazan-based MTS assay; format: functional, organism-based; settings: Felid alphaherpesvirus 1, CRFK, 96 h
[29] = tested on: Human immunodeficiency virus 1; experiment: Antiviral activity against HIV1 infected in human CEM cells assessed as inhibition of virus-induced cytopathic effect after 4 days; format: functional, organism-based; settings: Human immunodeficiency virus 1, CCRF-CEM, 96 h
Outline: (§5)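 CEM T-lymphocytes (~3 × 10^5 cells/ml) were infected with HIV-1 IIIB or HIV-2 ROD at ~100 CCID50, then immediately plated with a range of compound concentrations. Giant cell formation was scored microscopically after 4 days at 37 °C. Cytostatic activity was tested in parallel in uninfected CEM cells.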

[30] = tested on: Human immunodeficiency virus 2; experiment: Antiviral activity against HIV2 infected in human CEM cells assessed as inhibition of virus-induced cytopathic effect after 4 days; format: functional, organism-based; settings: Human immunodeficiency virus 2, CCRF-CEM, 96 h; outline: as §5
[31] = Inhibition of beta-hematin formation assessed as Ferriprotoporphyrin IX biomineralisation at 1 mg/ml after 24 hrs; format: functional
Outline: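 Hemin chloride (0.5 mg/ml in DMSO) mixed with 0.5 M sodium acetate buffer pH 4.4 and drug or solvent control, incubated 37 °C for 24 h. Pellet washed with DMSO to remove unreacted hemin, dissolved in 0.1 N NaOH, absorbance read at 405 nm; percent inhibition relative to control. Highest concentration tested 1 mg/ml.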

CCOC(=O)c1c(C)nc(NCCCNc2ccnc3cc(Cl)ccc23)nc1-c1ccccc1
IC50 (Plasmodium falciparum [1]): 0.247 µM | IC50 (Plasmodium falciparum [2]): 0.0522 µM | Ratio IC50 (Plasmodium falciparum [3]): 0.21 | CC50 (MDCK): 0.8 µM | MCC [4]: 800 nM | Ratio CC50/IC50 [5]: 15.33 | MCC [6]: 100 µM | EC50 (Human respirovirus 3): > 20 µM | EC50 [7]: > 20 µM | EC50 (Sindbis virus): > 20 µM | EC50 (Coxsackievirus B4 [8]): > 20 µM | EC50 (Punta Toro virus): > 20 µM | EC50 (Human alphaherpesvirus 1 [9]): > 100 µM | EC50 (Human alphaherpesvirus 2): > 100 µM | EC50 [10]: > 100 µM | EC50 (Human alphaherpesvirus 1 [11]): > 100 µM | MCC [12]: > 20 µM | MCC [13]: > 100 µM | EC50 [14]: > 100 µM | EC50 (Coxsackievirus B4 [15]): > 100 µM | EC50 [16]: > 100 µM | EC50 (Influenza A virus [17]): > 0.16 µM | EC50 (Influenza A virus [18]): > 0.16 µM | EC50 (Influenza B virus [19]): > 0.16 µM | EC50 (Influenza A virus [20]): > 0.16 µM | EC50 (Influenza A virus [21]): > 0.16 µM | EC50 (Influenza B virus [22]): > 0.16 µM | EC50 (Human betaherpesvirus 5 [23]): 4 µM | EC50 (Human betaherpesvirus 5 [24]): 4 µM | CC50 (HeLa): 7.07 µM | EC50 (Human alphaherpesvirus 3 [25]): > 4 µM | EC50 (Human alphaherpesvirus 3 [26]): > 20 µM | CC50 [27]: 15.9 µM | EC50 [28]: > 4 µM | EC50 (Felid alphaherpesvirus 1): > 4 µM | EC50 [29]: > 2 µM | EC50 [30]: > 2 µM | inhibition [31]: 100%
